The results in this text go back to ChEMBL document CHEMBL3425484, “Novel N-benzenesulfonyl sophocarpinol derivatives as coxsackie B virus inhibitors” (ACS Med Chem Lett, 2015).

A value given as a limit tells only on which side of the number the result lay.

Broadly, the IC50 is the midpoint of a concentration-inhibition curve.

Series [1] in a line: Cytotoxicity against african green monkey Vero cells assessed as inhibition of cell growth after 24 hrs by CPE assay. In kind it is cell-based. The note with it: chlorocebus sabaeus, read-out: TC50.
The test system of a further series is Coxsackievirus. Kind of series: Antiviral activity against Coxsackievirus B3 infected in african green monkey Vero cells assessed as reduction in viral-induced cytopathic effect. In kind it is functional, organism-based. Summed up: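 Vero (African green monkey kidney) cells were infected with the CVB subtype and scored by viral cytopathogenic effect (CPE) reduction, with ribavirin as the positive control. IC50 is the concentration that inhibits CVB growth by 50%.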
Background: Cytopathic effects are the visible damage that an infection or toxin causes in cultured cells.

A short description of series [2]: Selectivity index, ratio of TC50 for african green monkey Vero cells to IC50 for Coxsackievirus B3 infected in african green monkey Vero cells. In kind it is toxicity, cell-based. To be noted: read-out: Selectivity Index. Summed up: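 SI is calculated as TC50 (50% inhibition of Vero cell growth) divided by IC50 (50% inhibition of the respective CVB subtype's growth, from the CPE assay in Vero cells, ribavirin as positive control).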

With `O=[N+]([O-])c1ccccc1S(=O)(=O)N1C[C@@H]2CCCN3CCC[C@@H]([C@H]23)[C@H]1CCCCO`, the CC50 at 24 h in series [1] came to 244 µM. Moreover, the IC50 in the series on Coxsackievirus came to 35.7 µM. For the same compound, the selectivity ratio in series [2] stood at 6.8.
On the same counts, the results for `N#Cc1ccc(S(=O)(=O)N2C[C@@H]3CCCN4CCC[C@@H]([C@H]34)[C@H]2C/C=C/C(=O)O)cc1` are greater than 466 µM, 29.9 µM and greater than 15.7.
On the same counts, the results for `COC(=O)CCC[C@@H]1[C@H]2CCCN3CCC[C@@H](CN1S(=O)(=O)c1cccc(C#N)c1)[C@@H]23` are 288 µM, 11.7 µM and 24.6.
On the same counts, the results for `COC(=O)C/C=C/[C@@H]1[C@H]2CCCN3CCC[C@@H](CN1S(=O)(=O)c1ccccc1C(F)(F)F)[C@@H]23` are 38.1 µM, 11.9 µM and 3.2.
In the case of `O=C(O)C/C=C\[C@@H]1[C@H]2CCCN3CCC[C@@H](CN1S(=O)(=O)c1cc(Br)c(Br)s1)[C@@H]23`, in series [1], the CC50 at 24 h was 191 µM. Besides, the IC50 in the series on Coxsackievirus came out at 53.1 µM. Also, the selectivity ratio in series [2] was 3.6.
The like results for `N#Cc1cccc(S(=O)(=O)N2C[C@@H]3CCCN4CCC[C@@H]([C@H]34)[C@H]2CCCC(=O)O)c1` were, in that order, 428 µM, 82.3 µM and 5.2.
The like results for `O=C(O)C/C=C\[C@@H]1[C@H]2CCCN3CCC[C@@H](CN1S(=O)(=O)c1ccccc1[N+](=O)[O-])[C@@H]23` were, in that order, 595 µM, 16.2 µM and 36.8.
In the case of `COC(=O)C/C=C\[C@@H]1[C@H]2CCCN3CCC[C@@H](CN1S(=O)(=O)c1ccc(C#N)cc1)[C@@H]23`, the CC50 at 24 h in series [1] was 292 µM. The IC50 in the series on Coxsackievirus was 8.04 µM. In addition, the selectivity ratio in series [2] was 36.3.
On the same counts, the results for `COC(=O)CCC[C@@H]1[C@H]2CCCN3CCC[C@@H](CN1S(=O)(=O)c1ccc(C(F)(F)F)cc1)[C@@H]23` are 73.4 µM, 2.54 µM and 28.9.
The like results for `O=S(=O)(c1ccc(C(F)(F)F)cc1)N1C[C@@H]2CCCN3CCC[C@@H]([C@H]23)[C@H]1CCCCO` were, in that order, 233 µM, 6.55 µM and 35.5.
On the same counts, the results for `N#Cc1ccccc1S(=O)(=O)N1C[C@@H]2CCCN3CCC[C@@H]([C@H]23)[C@H]1/C=C\CC(=O)O` are 430 µM, 27.6 µM and 15.6.
`O=C(O)/C=C/C[C@@H]1[C@H]2CCCN3CCC[C@@H](CN1S(=O)(=O)c1ccccc1C(F)(F)F)[C@@H]23`: the CC50 at 24 h in series [1] turned out to be 424 µM. Moreover, in the series with Coxsackievirus, the IC50 was 27.2 µM. In addition, the selectivity ratio in series [2] was determined as 15.6.
On the same counts, the results for `N#Cc1cccc(S(=O)(=O)N2C[C@@H]3CCCN4CCC[C@@H]([C@H]34)[C@H]2/C=C\CCO)c1` are 148 µM, 5.47 µM and 27.
Regarding `N#Cc1cccc(S(=O)(=O)N2C[C@@H]3CCCN4CCC[C@@H]([C@H]34)[C@H]2CCCCO)c1`, the CC50 at 24 h in series [1] is 147 µM. The IC50 with Coxsackievirus amounted to 11.3 µM. In addition, the selectivity ratio in series [2] stood at 13.
On the same counts, the results for `O=C(O)C/C=C/[C@@H]1[C@H]2CCCN3CCC[C@@H](CN1S(=O)(=O)c1ccccc1C(F)(F)F)[C@@H]23` are 393 µM, 11.1 µM and 35.4.
On the same counts, the results for `O=C(O)CCC[C@@H]1[C@H]2CCCN3CCC[C@@H](CN1S(=O)(=O)c1ccccc1[N+](=O)[O-])[C@@H]23` are 410 µM, 78.9 µM and 5.2.
On the same counts, the results for `N#Cc1ccc(S(=O)(=O)N2C[C@@H]3CCCN4CCC[C@@H]([C@H]34)[C@H]2/C=C\CC(=O)O)cc1` are 745 µM, 52.4 µM and 14.2.
On to `O=C(O)C/C=C\[C@@H]1[C@H]2CCCN3CCC[C@@H](CN1S(=O)(=O)c1cccc([N+](=O)[O-])c1)[C@@H]23`, for which, in series [1], the CC50 at 24 h turned out to be 445 µM. Further, the IC50 in the series with Coxsackievirus turned out to be 63.6 µM. In addition, the selectivity ratio in series [2] worked out at 7.
On the same counts, the results for `O=C(O)C/C=C\[C@@H]1[C@H]2CCCN3CCC[C@@H](CN1S(=O)(=O)c1ccc([N+](=O)[O-])cc1)[C@@H]23` are 309 µM, 49.8 µM and 6.2.
Take `N#Cc1cccc(S(=O)(=O)N2C[C@@H]3CCCN4CCC[C@@H]([C@H]34)[C@H]2/C=C/CC(=O)O)c1`: the CC50 at 24 h in series [1] is 466 µM. Also, in the series on Coxsackievirus, the IC50 was determined as 13.1 µM. The selectivity ratio in series [2] was determined as 35.5.
On the same counts, the results for `COC(=O)C/C=C\[C@@H]1[C@H]2CCCN3CCC[C@@H](CN1S(=O)(=O)c1ccc(C(F)(F)F)cc1)[C@@H]23` are 54.7 µM, 8.17 µM and 6.7.
The like results for `O=[N+]([O-])c1ccc(S(=O)(=O)N2C[C@@H]3CCCN4CCC[C@@H]([C@H]34)[C@H]2/C=C\CCO)cc1` were, in that order, 265 µM, 17 µM and 15.6.
The like results for `COC(=O)C/C=C\[C@@H]1[C@H]2CCCN3CCC[C@@H](CN1S(=O)(=O)c1cc(Br)c(Br)s1)[C@@H]23` were, in that order, 21.1 µM, 1.19 µM and 17.7.
For `N#Cc1cccc(S(=O)(=O)N2C[C@@H]3CCCN4CCC[C@@H]([C@H]34)[C@H]2/C=C\CC(=O)O)c1`, the CC50 at 24 h in series [1] worked out at 745 µM. Besides, in the series on Coxsackievirus, the IC50 is 17.4 µM. Also, the selectivity ratio in series [2] was 42.7.
The like results for `COC(=O)C/C=C\[C@@H]1[C@H]2CCCN3CCC[C@@H](CN1S(=O)(=O)c1cccc([N+](=O)[O-])c1)[C@@H]23` were, in that order, 112 µM, 9.24 µM and 12.1.
On the same counts, the results for `COC(=O)C/C=C/[C@@H]1[C@H]2CCCN3CCC[C@@H](CN1S(=O)(=O)c1ccccc1C#N)[C@@H]23` are 80.3 µM, 8.92 µM and 9.
The like results for `O=C(O)C/C=C\[C@@H]1[C@H]2CCCN3CCC[C@@H](CN1S(=O)(=O)c1ccc(C(F)(F)F)cc1)[C@@H]23` were, in that order, 272 µM, 18.6 µM and 14.7.
For `COC(=O)CCC[C@@H]1[C@H]2CCCN3CCC[C@@H](CN1S(=O)(=O)c1ccccc1[N+](=O)[O-])[C@@H]23`, the CC50 at 24 h in series [1] is 399 µM. The IC50 in the series on Coxsackievirus worked out at 23.9 µM. Besides, the selectivity ratio in series [2] was determined as 16.7.
For `N#Cc1ccccc1S(=O)(=O)N1C[C@@H]2CCCN3CCC[C@@H]([C@H]23)[C@H]1C/C=C/C(=O)O`, in series [1], the CC50 at 24 h stood at 466 µM. In addition, in the series on Coxsackievirus, the IC50 is greater than 155 µM.
